Publication PMC2193645 (The Journal of Experimental Medicine, 1999)

What was measured:
[1] = test system: mature 3.L2 T cells; settings: cited from earlier work; for Effect on mature T cells: ligand class in words
[2] = test system: QC85.5 hybridoma; test: T cell hybridoma assay; format: cell-based, mouse; settings: IL-2 production; in words
Outline: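 Increasing numbers of splenocytes from transgenic mice were cultured 24 h with QC85.5 hybridoma cells. QC85.5 was raised by immunizing CE/J mice with a position-72 altered Hb peptide, subcloned twice, and recognizes several position-72 variants. IL-2 in supernatant was measured by CTLL-2 proliferation and plotted as CTLL-2 cpm against splenocytes per well. Each point is the mean of triplicate wells.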

[3] = test system: mature 3.L2 T cells; settings: B cell apoptosis assay; cited from earlier work
[4] = test system: 3.L2tg thymocytes; test: Three-color FACS of thymocytes from APLtg × 3.L2tg mice; format: in vivo, mouse; settings: for Interpretation: effect on thymic selection of 3.L2tg T cells: ligand expressed in thymus as mHEL epitope tag, in words
[5] = test system: splenocytes from APLtg × 3.L2tg mice; test: Primary T cell proliferation of naive splenocytes to Hb; format: cell-based, mouse; settings: in words
Outline: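 Naive splenocytes from APLtg × 3.L2tg mice or 3.L2tg controls were plated at 5 × 10^5/well with increasing Hb(64–76) peptide concentrations for 48 h. They were then pulsed with 0.4 μCi [3H]TdR for 18 h, harvested and counted. Read-out was mean cpm of triplicate wells per peptide dose, and curves were averaged across several experiments.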

[6] = test system: 3.L2 TCR; settings: cited from earlier work; for Half-life: longevity of the 3.L2 TCR–APL complex; for Half-life / Kd: BIAcore; for Kd: read-out: K D k off/k on, kinetic
[7] = test system: 3.L2.12 hybridoma; settings: cited from earlier work

Substance	Effect on mature T cells [1]	Stimulation of QC85.5 hybridoma by peptide [2]	Relative activity [3]	Interpretation: effect on thymic selection of 3.L2tg T cells [4]	Response of naive 3.L2tg splenocytes to Hb(64–76) on the selecting background [5]	Half-life [6]	Kd [6]	Increase in percentage of CD4-SP cells with high levels of the 3.L2 TCR over 3.L2tg control ([4]; P < 0.01)	Binding to the 3.L2 TCR in BIAcore experiments ([6]; in words)	Fold less active than N72(wt) [1]	Reduction of 3.L2.12 stimulation by peptide [7]
GKKVITAFNEGLK [N72(wt), Hb(64–76)]	the strongest agonist	produce IL-2	100	complete negative selection	tolerant to Hb(64–76)	10.8 s	12 µM				
GKKVITAFQEGLK [Ligand Q72, Hb(64–76) N72Q]	no effect on mature 3.L2 T cells	stimulated most strongly	none	enhance the positive selection				12%	no binding can be detected		
Hb(64–76) N72A [Ligand A72]	a weaker antagonist	produce IL-2	0.0007	modest negative selection		<2 s					
Hb(64–76) N72E [Ligand E72]	no effect on mature T cells		none	no effect on 3.L2tg T cell development							
Hb(64–76) N72I [Ligand I72]	an antagonist		0.006	complete negative selection	tolerant to Hb(64–76)	2.3 to 3.4 s	10 to 20 µM				
Hb(64–76) N72T [Ligand T72]	a weaker agonist	produce IL-2	2	identical effect	tolerant to Hb(64–76)	5.1 s	9.9 µM			50 fold	50 fold
